Screening data deposited in PubChem by Broad Institute.
Sampled rows, rich in hits. Any-hit rate of the full collection: about 1.3%.
Casp6 inh = caspase-6 (human) enzyme inhibition | purified caspase-6, Z-VEID-R110 cleavage fluorescence | inhibition, % at 12.5 µM | 350,000 compounds, 0.53% hits | AID 686996;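 active means mean inhibition across replicates at least about 35%, with every replicate also reaching that limit, limit read from the data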
MLL AF4-AF9 inh = blocks AF4 peptide binding to human AF9 | P42568 | AlphaScreen, biotin-AF4 peptide binding to FLAG-AF9 | inhibition, % at 10 µM | 350,000 compounds, 0.47% hits | AID 651704;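 active means every replicate reaching a set inhibition limit, whatever the replicate mean, cut at about 25% in these data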
S100A4 inh HTS = inhibitors of human S100A4 binding to myosin IIA peptide. S100A4/TAMRA-MyoIIA peptide fluorescence polarization. 360,000 compounds, 0.14% hits. P26447. inhibition, % at 10.7 µM;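 active means mean inhibition of at least 70% across replicates, with every replicate also reaching that level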
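Test system – S100A4 monomer (human) · Compound – single-point compound testing · Schedule – 5 min incubation before reading · Probe or stimulus – TAMRA-labelled myosin IIA heavy-chain peptide probe, 5 nM · Benchmarks – neutral control DMSO, positive control TFP · Medium – Calcium-containing HEPES buffer, pH 7.2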
RAD54 inh = inhibitors of human RAD54 branch migration. 360,000 compounds, 0.14% hits. RAD54 Holliday junction branch migration, FAM/BHQ fluorescence. inhibition, % at 10.4 µM. AID 602329;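 active means mean normalized replicate activity at least 40 and at least half of replicates scoring 40 or more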;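 further: inhibitors cause a drop in the FAM fluorescence signal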
XiGFP reactiv = reactivates the inactive X chromosome in mouse fibroblasts; AID 743238; activation, % at 7.58 µM; XiGFP mouse fibroblasts, % GFP-positive cells imaging, 3 d; cells co-treated with 5-aza-dC sensitizer; scaled so ellipticine positive control = 100%; 360,000 compounds, 0.055% hits;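 active means mean normalized replicate activation at least 10% and every replicate at or above 10%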
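System: 68-5-11 XiGFP fibroblast line; Timing: 3 days compound exposure; Compound dosing: one concentration, pinned; Benchmarks: positive control ellipticine, 6 µM final; Buffer or medium: DMEM containing 5-aza-dC.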
RAD52 anneal inh = inhibitors of human RAD52 DNA annealing; inhibition, % at 18.7 µM; recombinant RAD52 DNA annealing, FRET fluorescence; P43351; 360,000 compounds, 0.46% hits; AID 651710;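 active means every replicate showing at least 50% inhibition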
Target sequence (P43351 whole entry, looked up): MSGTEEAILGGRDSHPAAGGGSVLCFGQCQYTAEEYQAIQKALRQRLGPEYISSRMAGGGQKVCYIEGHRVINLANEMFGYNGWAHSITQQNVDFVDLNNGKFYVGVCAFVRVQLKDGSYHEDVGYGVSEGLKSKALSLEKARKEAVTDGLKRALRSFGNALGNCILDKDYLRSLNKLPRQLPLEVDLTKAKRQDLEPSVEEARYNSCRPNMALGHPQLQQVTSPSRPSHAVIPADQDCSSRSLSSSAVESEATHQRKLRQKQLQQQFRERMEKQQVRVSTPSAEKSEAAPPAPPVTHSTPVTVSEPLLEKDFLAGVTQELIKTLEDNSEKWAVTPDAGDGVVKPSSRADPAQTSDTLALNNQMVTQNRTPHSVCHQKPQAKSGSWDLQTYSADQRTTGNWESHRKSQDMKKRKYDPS
Numbers stand for hits; . = inactive; / = no result shown.

SMILES	Casp6 inh	MLL AF4-AF9 inh	S100A4 inh HTS	RAD54 inh	XiGFP reactiv	RAD52 anneal inh
CCCC(=O)Nc1ccc2c(c1)OC[C@@H](C)N(Cc1ccc(-c3ccccn3)cc1)C[C@H](C)[C@H](OC)CN(C)C2=O	.	.	109	.	.	.
COc1ccc(CN2CC3(CCN(C(C)=O)CC3)c3c(n(C)c4cc(OC)ccc34)[C@H]2CO)cc1	/	/	/	/	.	/
O=C(NN=Cc1ccc(F)c(F)c1)c1ccc(NS(=O)(=O)c2cccs2)cc1	.	33	.	/	.	.
COc1cccc(/C=C2\SC(=S)N(CC3CCCO3)C2=O)c1 (stereo not given)	.	32	.	/	.	.
COc1ccc2c3c(n(C)c2c1)[C@H](CO)NCC31CCN(Cc2ccc(F)cc2)CC1	/	/	/	/	.	/
CCOC=C1SC(=S)N(c2ccccc2OC)C1=O	.	.	126.9	.	.	.
O=C(N[C@H]1C=C[C@H](CC(=O)N2CCOCC2)O[C@@H]1CO)c1ccc2c(c1)OCO2	.	.	.	.	.	.
Cc1ccc(NC(=S)Nc2cccc3cnccc23)cc1	80	.	.	.	.	.
CC(=O)Nc1ccc(NC2=C/C(=N/S(=O)(=O)c3cccs3)c3ccccc3C2=O)cc1	99	.	.	/	.	.
C[C@H]1CN([C@@H](C)CO)C(=O)c2cc(N(C)C)ccc2O[C@@H]1CN(C)Cc1ccc(Oc2ccccc2)cc1	.	39.6	.	.	.	.
O=[N+]([O-])c1ccc(Cl)c(S(=O)(=O)Nc2ccc3cn[nH]c3c2)c1	.	.	.	.	.	.
O=C(Cc1ccccn1)N[C@@H]1C=C[C@H](CC(=O)N2CCCCC2)O[C@@H]1CO	.	.	.	.	.	.
O=C(C[C@@H]1C[C@@H]2c3cc(NC(=O)Nc4ccccc4F)ccc3O[C@@H]2[C@@H](CO)O1)NCc1cc(F)ccc1F	.	.	.	.	.	.
C/C=C/c1ccc([C@@H]2[C@H](CO)N(C(=O)C3CCC3)C23CN(S(=O)(=O)CC)C3)cc1	.	.	.	/	.	.
COc1cccc(C2=NCCc3cc4c(cc32)OCO4)c1OC	/	/	/	.	.	/
Cc1c(NC(=O)C2C3C=CC(C3)C2C(=O)O)c(=O)n(-c2ccccc2)n1C (stereo not given)	36	.	.	/	/	.
C[C@@H]1CCCCO[C@H](CN(C)Cc2ccccc2)[C@H](C)CN([C@@H](C)CO)C(=O)c2cc(NS(=O)(=O)c3ccc(Cl)cc3)ccc2O1	.	.	.	.	.	54
C[C@@H]1CN([C@H](C)CO)C(=O)Cc2cc(NC(=O)Nc3ccc(C(F)(F)F)cc3)ccc2O[C@H]1CN(C)Cc1ccc2c(c1)OCO2	.	.	101	.	.	.
COc1ccc(N)c2c1C(=O)c1ccccc1C2=O	/	/	/	.	/	/
COc1ccccc1CN1CCNC(=O)C1CC(=O)NCCCN1CCOCC1 (stereo not given)	.	.	131.0	.	.	.
C[C@H]1CN([C@@H](C)CO)C(=O)Cc2cc(NC(=O)CCC(F)(F)F)ccc2O[C@@H]1CN(C)C	.	.	108	.	.	.
CC[n+]1c(/C=C2/C=C(C)CC(C)C2)sc2ccccc21 (stereo not given)	.	.	.	/	.	.
CN(C)CCNc1ccc2ncn3c4ccc(O)cc4c(=O)c1c23	.	34	.	/	.	.
O=C(Nc1cc(F)ccc1F)N1[C@@H]2CNC[C@H]1C2c1ccc(-c2ccncc2)cc1 (stereo not given in full)	.	.	.	/	.	.
Nc1c(C(=O)OCC(=O)Nc2ccccc2Br)[nH]c(=O)[nH]c1=O	.	.	.	/	.	.
SMILES	Casp6 inh	MLL AF4-AF9 inh	S100A4 inh HTS	RAD54 inh	XiGFP reactiv	RAD52 anneal inh
CNC(=O)C[C@H]1CC[C@@H]2[C@H](COc3ccc(NC(=O)c4ccc(F)cc4)cc3C(=O)N2C)O1	.	.	.	.	.	.
C[C@H]1CN([C@@H](C)CO)C(=O)Cc2cc(NC(=O)Nc3ccc4c(c3)OCO4)ccc2O[C@H]1CN(C)CC1CCCCC1	.	.	.	.	.	.
CC(=O)N(C)C[C@@H]1Oc2ncccc2C(=O)N(C)C[C@H]1C	/	/	/	/	.	/
CO[C@H]1CN(C)C(=O)c2cc(NC(=O)Nc3ccccc3)ccc2OC[C@@H](C)N(C(=O)Nc2c(C)noc2C)C[C@H]1C	35.8	.	.	.	.	.
CSc1ccccc1NC(=O)Nc1ccccc1	44	.	.	.	/	.
CCN1CCN(C2=C(NS(=O)(=O)c3ccc(NC(C)=O)cc3)C(=O)c3ccccc3C2=O)CC1	47.7	.	.	.	.	.
CCOC(=O)N1CCN(C2=C(NS(=O)(=O)c3ccc(NC(C)=O)cc3)C(=O)c3ccccc3C2=O)CC1	.	.	.	.	.	.
